Publication PMC6247954 (Cell, 2018)
Values belong to the compound of their own block, whether it stands above or below them.

Columns and labels:
[1] = system: YB5 cells (silenced CMV-GFP); assay: GFP reactivation in YB5 measured by flow cytometry; format: cell-based, human; settings: for GFP reactivation by GSK-3 inhibitors: YB5, multiple doses, single exposure for four days
YB5 cells [2] = assay: Time-course RNA-seq in YB5; format: cell-based, human; settings: after excluding genes downregulated at 2hr/4hr
YB5 cells [3] = assay: qPCR of hypermethylated silenced genes in YB5; format: cell-based, human; settings: for reactivation of SYNE1 and MGMT: YB5, 24hr treatment, qPCR
GSK-3β = GSK-3β (Homo sapiens, UniProt P49841); assay: Kinome screening of 250 kinases at 1μM; format: biochemical
GSK-3β, sequence (P49841 whole entry): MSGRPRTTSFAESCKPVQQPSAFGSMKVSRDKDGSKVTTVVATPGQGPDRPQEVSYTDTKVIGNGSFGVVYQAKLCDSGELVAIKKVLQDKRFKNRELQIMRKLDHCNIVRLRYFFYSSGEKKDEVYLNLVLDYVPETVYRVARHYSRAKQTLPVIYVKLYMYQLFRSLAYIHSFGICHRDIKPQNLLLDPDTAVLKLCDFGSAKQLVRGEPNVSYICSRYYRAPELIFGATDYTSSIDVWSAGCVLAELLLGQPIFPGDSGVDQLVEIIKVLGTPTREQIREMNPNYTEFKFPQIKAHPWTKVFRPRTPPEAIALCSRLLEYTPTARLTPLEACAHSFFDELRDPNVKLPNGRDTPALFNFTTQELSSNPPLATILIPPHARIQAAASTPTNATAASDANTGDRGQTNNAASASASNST
In short: (§1)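 Kinase assays were run by a contract lab on a microfluidic mobility-shift platform. Each target kinase was incubated with fluorescently labelled substrate and test compound in a standardized reaction mixture.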

GSK-3α = GSK-3α (Homo sapiens, UniProt P49840); assay: Kinome screening of 250 kinases at 1μM; format: biochemical
GSK-3α, sequence (P49840 whole entry): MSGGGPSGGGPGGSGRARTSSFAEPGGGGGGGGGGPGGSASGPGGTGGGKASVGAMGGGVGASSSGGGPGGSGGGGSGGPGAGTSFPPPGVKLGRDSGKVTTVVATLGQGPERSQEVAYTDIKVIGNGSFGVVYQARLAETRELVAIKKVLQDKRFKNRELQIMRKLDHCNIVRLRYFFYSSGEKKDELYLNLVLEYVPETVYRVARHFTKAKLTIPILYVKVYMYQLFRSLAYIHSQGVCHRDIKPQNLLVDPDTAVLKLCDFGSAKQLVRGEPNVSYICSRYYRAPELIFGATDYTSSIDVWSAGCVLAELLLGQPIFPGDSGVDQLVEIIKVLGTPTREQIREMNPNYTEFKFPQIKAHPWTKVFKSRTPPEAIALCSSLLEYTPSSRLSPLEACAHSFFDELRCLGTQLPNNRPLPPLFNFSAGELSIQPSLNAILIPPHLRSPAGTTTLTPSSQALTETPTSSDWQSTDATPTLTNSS
In short: as §1

human T lymphocytes = assay: Humanized PBMC NSG mice; format: in vivo; settings: 10 mg/kg or 20 mg/kg for 14 days
[4] = system: GFP and GLDC expression in tumors; assay: Pharmacodynamics study in NSG mice; format: in vivo; settings: two-week every other day treatment, qPCR
In short: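 Six gender-matched 8–10-week-old NSG mice randomised to vehicle or drug. 2×10^6 cells injected into the flank. 20mg/kg test compound given i.p. every other day for two weeks, starting when tumours were palpable 9 days after engraftment. Tumours homogenised, total mRNA extracted, expression measured by qPCR; N=3, mean+SEM, Student's t-test.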

SW48 = assay: s.c. SW48 xenograft model in NSG mice; format: in vivo
In short: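 2×10^6 SW48 cells injected s.c. into the flank of randomly assigned, gender-matched 8–10-week-old NSG mice. Once tumours were palpable, 20mg/kg test compound or vehicle given i.p. every other day, for 10 weeks. Tumour size measured by caliper (mean+SEM, Student's t-test); survival recorded in days.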

[5] = system: pSer2 of RNAPII CTD (CDK9 target); assay: Western Blot of CDK substrates after MC180295 treatment; format: cell-based; settings: 2hrs treatment
YB5 and HCT116 = assay: Soft agar colony formation assay; format: cell-based, human; settings: single dose pre-exposure for four days
In short: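 Cells were pretreated with a range of test compound concentrations, kept in drug for two more days, and switched to drug-free medium the day before seeding (four days total). 1000 cells were plated in Noble agar with 2x medium (20% FBS, 2% penicillin/streptomycin). Plates were grown two weeks at 37°C, then stained with 0.005% crystal violet in 10% EtOH.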

HL60 cell line = assay: HL60 differentiation; format: cell-based, human; settings: single dose exposure for four days
In short: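 HL60 cells received one dose 24 h after seeding, drug-free medium on day 3, and analysis on day 4. Cells were washed and stained with PI plus FITC-CD11b or isotype IgG, then read on a Guava flow cytometer. Positive controls were 1μM ATRA and 1.25% DMSO.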

CDK1/2 substrates = assay: Western Blot of CDK substrates after MC180295 treatment; format: cell-based; settings: 2hrs treatment
CDK9/CyclinT1 = CDK9/CyclinT1 (Homo sapiens, UniProt P50750); assay: Isotope kinase activity assay with recombinant CDK9/CyclinT1 and BRG1; format: biochemical; settings: 1μM inhibitor, 32γ-ATP
CDK9/CyclinT1, sequence (P50750 whole entry): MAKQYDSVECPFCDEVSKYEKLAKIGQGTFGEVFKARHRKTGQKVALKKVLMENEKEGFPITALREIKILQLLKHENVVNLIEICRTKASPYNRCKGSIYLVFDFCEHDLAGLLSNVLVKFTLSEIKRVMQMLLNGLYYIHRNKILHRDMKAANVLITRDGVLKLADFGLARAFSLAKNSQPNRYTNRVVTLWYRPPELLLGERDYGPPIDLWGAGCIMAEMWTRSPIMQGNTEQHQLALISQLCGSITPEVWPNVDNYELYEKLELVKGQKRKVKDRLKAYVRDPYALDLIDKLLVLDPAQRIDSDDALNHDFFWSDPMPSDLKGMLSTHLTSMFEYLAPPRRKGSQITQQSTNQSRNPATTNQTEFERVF
CDK9/CyclinT1, sequence (O60563 whole entry partner): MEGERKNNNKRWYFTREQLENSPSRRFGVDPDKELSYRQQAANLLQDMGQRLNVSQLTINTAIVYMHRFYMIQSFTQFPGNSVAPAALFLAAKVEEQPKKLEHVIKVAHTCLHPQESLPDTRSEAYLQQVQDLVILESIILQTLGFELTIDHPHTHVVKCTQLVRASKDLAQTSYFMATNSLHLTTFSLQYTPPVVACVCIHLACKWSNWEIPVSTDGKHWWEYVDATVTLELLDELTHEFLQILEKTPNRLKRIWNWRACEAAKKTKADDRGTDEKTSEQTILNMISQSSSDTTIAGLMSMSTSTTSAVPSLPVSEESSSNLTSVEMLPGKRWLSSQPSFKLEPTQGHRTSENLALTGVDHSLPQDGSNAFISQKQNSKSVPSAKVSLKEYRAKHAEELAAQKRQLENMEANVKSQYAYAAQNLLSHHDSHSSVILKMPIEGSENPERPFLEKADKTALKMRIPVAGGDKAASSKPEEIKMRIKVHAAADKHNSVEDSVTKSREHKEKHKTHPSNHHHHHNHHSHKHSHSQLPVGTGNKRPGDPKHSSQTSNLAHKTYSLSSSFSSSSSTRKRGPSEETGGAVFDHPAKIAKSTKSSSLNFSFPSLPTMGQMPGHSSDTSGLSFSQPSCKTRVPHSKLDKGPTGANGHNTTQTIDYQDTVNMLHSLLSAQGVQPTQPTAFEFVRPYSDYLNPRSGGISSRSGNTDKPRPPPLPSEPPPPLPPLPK
In short: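 Recombinant active full-length CDK9/Cyclin T1 (1.2 μg) pre-incubated 15 min with or without 1μM test compound. Purified BRG1 (0.8 μg) then added, 1 hr at 30 °C in KAS buffer containing 5μCi/μl 32γ-ATP. Reaction stopped by heating at 65 °C for 5 min.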

[6] = system: cancer cell lines vs normal lung fibroblast (IMR90); assay: Anti-proliferation assay; format: cell-based, human; settings: four days after one-time exposure; 5μM HH1 or 0.1μM MC180295
In short: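 Cells seeded in 96-well plates at 40% confluency. Medium refreshed next day, test compound added directly, then cultured two more days at 37°C. Drug-free medium on day four. Cells trypsinised on day 5, mixed 1:1 with trypan blue and counted on an automated counter. Each sample counted at least three times and averaged; triplicate wells per condition.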

YB5 = assay: Cell cycle analysis by propidium iodide staining; format: cell-based, human; settings: four days after single exposure
In short: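 YB5 cells received a single drug dose 24 h after seeding, with drug-free medium replaced three days later. They were analysed four days after treatment by propidium iodide staining and FACSCalibur flow cytometry. Sub-G1 fraction was taken as the apoptotic proportion. N=3.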

panel of 250 kinases = assay: Kinome screening of 250 kinases at 1μM; format: biochemical, human
In short: as §1

substrates of CDK4/6 = assay: Western Blot of CDK substrates after MC180295 treatment; format: cell-based; settings: 2hrs treatment
SW48-luc cells = assay: i.p. SW48-luc model in NSG mice; format: in vivo
In short: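 SW48 cells transfected with ffluc2-eGFP, GFP-positive cells sorted one week later and expanded. Cells injected i.p. into male and female age- and gender-matched NSG mice. Once tumour burden was seen by bioluminescence, mice randomised to 5–20mg/kg test compound or solvent i.p. every other day (3 vehicle, 5 treated). Imaged 5 min after i.p. D-luciferin. Endpoint: natural death or ascites; survival by log-rank (Mantel-Cox).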

ID8 = assay: ID8-VEGF-Defensin syngeneic ovarian cancer mouse model; format: in vivo
In short: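 Female C57BL/6NHsd mice aged 7–8 weeks were injected i.p. with 2.5×10^5 ID8-VEGF-Defensin mouse ovarian cancer cells. From day 3, test compound (1 or 10 mg/kg) or vehicle (5% DMSO in PBS) was given i.p. every 3 days for the whole experiment. Groups were randomly assigned.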

CDK4 = settings: read-out: IC50 for CDK4; ref Asghar et al., 2015; cited from earlier work
CDK1 = settings: read-out: IC50 for CDK1; ref Asghar et al., 2015; cited from earlier work
CDK9 = settings: read-out: IC50 for CDK9; ref Asghar et al., 2015; cited from earlier work

SMILES: Cc1c[nH]c(-c2cnc(NCCNc3ccc(C#N)cn3)nc2-c2ccc(Cl)cc2Cl)n1 [CHR99021]
GFP reactivation by GSK-3 inhibitors [1]: no GFP reactivation

SMILES: Nc1ncn([C@H]2C[C@H](O)[C@@H](CO)O2)c(=O)n1 [DAC, decitabine]
silenced genes (RPKM < 0.31) up (YB5 cells [2]): 1238 genes | time to reactivation of hypermethylated genes (YB5 cells [3]; YB5, daily 100nM, for most genes): at least 24 hrs

SMILES: [Cl-].[Li+] [LiCl]
GFP reactivation by GSK-3 inhibitors [1]: no GFP reactivation

SMILES: Nc1nc(N[C@H]2CC3CCC2C3)sc1C(=O)c1ccccc1[N+](=O)[O-] (stereo partly drawn) [MC180295, (4-amino-2-(((2S)-bicyclo[2.2.1]heptan-2-yl)amino)thiazol-5-yl)(2-nitrophenyl)methanone]
inhibition of GSK-3β (GSK-3β): inhibited | inhibition of GSK-3α (GSK-3α): inhibited | GFP+ cells ([1]; YB5, 500nM, four days after single dose): ~ 60% | concentration active for GFP reactivation ([1]; YB5, four days after single dose): 50 nM | killing of human T lymphocytes in vivo (human T lymphocytes): did not kill human T lymphocytes | ratio of CD4 and CD8 T cells in vivo (human T lymphocytes): did not affect the ratio of CD4 and CD8 T cells | reactivation of GFP and GLDC in tumors [4]: reactivated GFP and GLDC in a dose dependent manner | mouse survival (SW48; 20mg/kg i.p. qod): improved mouse survival | toxicity as measured by body weight (SW48; 20mg/kg qod): without causing overt toxicity | tumor growth (SW48; 20mg/kg qod): tumors grew slower | dephosphorylation of Ser2 (pSer2) [5]: dephosphorylated at nanomolar doses | reduction of colony formation in soft agar (YB5 and HCT116): 30–80% | induction of differentiation marker CD11b (HL60 cell line): significant induction | effect on CDK1/2 substrates (CDK1/2 substrates): not affected at all | phosphorylation of RNA-Pol-ll CTD, BRG1 and CDK9 by CDK9 (CDK9/CyclinT1): unphosphorylated after CDK9 inhibition | reduction of proliferation, cancer cells compared to IMR90 [6]: more effective in reducing proliferation of cancer cells | cell cycle arrest (YB5): no cell cycle arrest | sub-G1 subpopulation (YB5): an increase in the sub-G1 subpopulation | selectivity within the human kinome (panel of 250 kinases): highly selective against CDKs | effect on substrates of CDK4/6 (substrates of CDK4/6): only affected at substantially higher doses | body weights (SW48-luc cells; every other day treatment): did not affect body weights | survival of the mice (SW48-luc cells; i.p. every other day, log-rank test): significantly extend survival

SMILES: O=C(/C=C/N1C[C@H]2C[C@@H]1CN2c1ccccn1)c1ccccc1O [PFI-3]
effect on GFP activation by CDK9 inhibitors ([1]; YB5, 72hr daily pretreatment followed by 24hr co-treatment with HH1 or iCDK9): inhibited GFP activation by CDK9 inhibitors in a dose-dependent manner

SMILES: CC(C)(C)c1cnc(CSc2cnc(NC(=O)C3CCNCC3)s2)o1 [SNS-032]
tumor growth (SW48; 20mg/kg qod): tumors grew slower | survival (ID8; 10mg/kg): extended survival | tumor burden (ascites fluid) (ID8; 10mg/kg): reduced tumor burden | activated dendritic cells (CD80/CD86+ and CD11c/MHCII+) in the tumor microenvironment (ID8; flow cytometry of ascites): increased populations of activated dendritic cells | immune cells (CD45+) and T cells (CD3+) in the tumor microenvironment (ID8; flow cytometry of ascites): increased populations of immune cells (CD45+) and T cells (CD3+)

phosphorylation of RNA-Pol-ll CTD, BRG1 and CDK9 by CDK9 (CDK9/CyclinT1): unphosphorylated after CDK9 inhibition
SMILES: CN1CC[C@H](c2c(O)cc(O)c3c(=O)cc(-c4ccccc4Cl)oc23)[C@H](O)C1 [flavopiridol]
IC50 (CDK4): […] | IC50 (CDK1): […] | IC50 (CDK9): […] | reactivation of SYNE1 and MGMT (YB5 cells [3]): led to gene reactivation

SMILES: NC1CCC(Nc2cc(-c3cccc(NCc4cccc(F)c4)n3)c(Cl)cn2)CC1 (centres unmarked) [iCDK9]
reactivation of SYNE1 and MGMT (YB5 cells [3]): led to gene reactivation
